Tests used:
Format in all cases: functional
KM12 = assay: Cytotoxicity against human KM12 cells after 48 hrs by SRB assay; conditions: KM12, 48 h
Procedure, shortened: (§1)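 NCI 60-cell-line screen. Cells preincubated 24 h at 37 °C, 5% CO2; time-zero plates TCA-fixed. Compounds dissolved in DMSO and tested at five concentrations (100, 10, 1.0, 0.1, 0.01 µM) for 48 h continuous exposure. Adherent cells fixed with cold TCA (10% final), then SRB stained; absorbance at 515 nm. GI50, TGI and LC50 calculated from growth relative to time-zero and untreated controls.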

SF-295 = assay: Cytotoxicity against human SF295 cells after 48 hrs by SRB assay; conditions: SF-295, 48 h; procedure, shortened: as §1
MDA-MB-231 = assay: Cytotoxicity against human MDA-MB-231 cells after 48 hrs by SRB assay; conditions: MDA-MB-231, 48 h; procedure, shortened: as §1
HL-60(TB) = assay: Cytotoxicity against human HL-60(TB) cells after 48 hrs by SRB assay; conditions: HL-60, 48 h; procedure, shortened: as §1
U-251 = assay: Cytotoxicity against human U251 cells after 48 hrs by SRB assay; conditions: U-251, 48 h
Procedure, shortened: (§2)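 NCI 60-cell screen. Cells grew 24 h (37 °C, 5% CO2) before compound was added. Compounds were in DMSO and diluted in medium with gentamicin, then tested at five levels (100, 10, 1.0, 0.1, 0.01 µM) with 48 h continuous exposure. Adherent cells were fixed with TCA (10% final) and stained with 0.4% SRB, absorbance read at 515 nm. A time-zero plate was included. LC50 is the concentration giving 50% loss of protein relative to time zero.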

CAKI-1 = assay: Cytotoxicity against human Caki1 cells after 48 hrs by SRB assay; conditions: CAKI-1, 48 h; procedure, shortened: as §1
Hs-578T = assay: Cytotoxicity against human Hs578T cells after 48 hrs by SRB assay; procedure, shortened: as §1
PC-3 = assay: Cytotoxicity against human PC3 cells after 48 hrs by SRB assay; conditions: PC-3, 48 h; procedure, shortened: as §1
MDA-MB-468 = assay: Cytotoxicity against human MDA-MB-468 cells after 48 hrs by SRB assay; conditions: MDA-MB-468, 48 h; procedure, shortened: as §1
COLO 205 = assay: Cytotoxicity against human COLO205 cells after 48 hrs by SRB assay; conditions: COLO 205, 48 h; procedure, shortened: as §1
HCT-15 = assay: Cytotoxicity against human HCT15 cells after 48 hrs by SRB assay; conditions: HCT-15, 48 h; procedure, shortened: as §1
A498 = assay: Cytotoxicity against human A498 cells after 48 hrs by SRB assay; conditions: A498, 48 h; procedure, shortened: as §1
SF-539 = assay: Cytotoxicity against human SF539 cells after 48 hrs by SRB assay; conditions: SF-539, 48 h; procedure, shortened: as §1
RXF 393 = assay: Cytotoxicity against human RXF393 cells after 48 hrs by SRB assay; conditions: RXF 393, 48 h; procedure, shortened: as §1
SK-OV-3 = assay: Cytotoxicity against human SKOV3 cells after 48 hrs by SRB assay; conditions: SK-OV-3, 48 h; procedure, shortened: as §1
DU-145 = assay: Cytotoxicity against human DU145 cells after 48 hrs by SRB assay; conditions: DU-145, 48 h; procedure, shortened: as §1
TK-10 = assay: Cytotoxicity against human TK10 cells after 48 hrs by SRB assay; conditions: TK-10, 48 h; procedure, shortened: as §2
Malme-3M = assay: Cytotoxicity against human MALME-3M cells after 48 hrs by SRB assay; procedure, shortened: as §1
SNB-75 = assay: Cytotoxicity against human SNB75 cells after 48 hrs by SRB assay; conditions: SNB-75, 48 h; procedure, shortened: as §2
BT-549 = assay: Cytotoxicity against human BT549 cells after 48 hrs by SRB assay; conditions: BT-549, 48 h; procedure, shortened: as §1
UACC-62 = assay: Cytotoxicity against human UACC62 cells after 48 hrs by SRB assay; conditions: UACC-62, 48 h; procedure, shortened: as §2
CCRF-CEM = assay: Cytotoxicity against human CCRF-CEM cells after 48 hrs by SRB assay; procedure, shortened: as §1
OVCAR-4 = assay: Cytotoxicity against human OVCAR4 cells after 48 hrs by SRB assay; conditions: OVCAR-4, 48 h; procedure, shortened: as §1
M14 = assay: Cytotoxicity against human M14 cells after 48 hrs by SRB assay; conditions: M14, 48 h; procedure, shortened: as §1
SR = assay: Cytotoxicity against human SR cells after 48 hrs by SRB assay; procedure, shortened: as §2
LOX IMVI = assay: Cytotoxicity against human LOXIMVI cells after 48 hrs by SRB assay; procedure, shortened: as §1
SW-620 = assay: Cytotoxicity against human SW620 cells after 48 hrs by SRB assay; conditions: SW-620, 48 h; procedure, shortened: as §2
UACC-257 = assay: Cytotoxicity against human UACC257 cells after 48 hrs by SRB assay; conditions: UACC-257, 48 h; procedure, shortened: as §2
IGROV-1 = assay: Cytotoxicity against human IGROV1 cells after 48 hrs by SRB assay; conditions: IGROV-1, 48 h; procedure, shortened: as §1
A549 = assay: Cytotoxicity against human A549/ATCC cells after 48 hrs by SRB assay; conditions: A549, 48 h; procedure, shortened: as §1
UO-31 = assay: Cytotoxicity against human UO31 cells after 48 hrs by SRB assay; conditions: UO-31, 48 h; procedure, shortened: as §2
NCI-H23 = assay: Cytotoxicity against human NCI-H23 cells after 48 hrs by SRB assay; conditions: NCI-H23, 48 h; procedure, shortened: as §1
HT-29 = assay: Cytotoxicity against human HT-29 cells after 48 hrs by SRB assay; conditions: HT-29, 48 h; procedure, shortened: as §1
MOLT-4 = assay: Cytotoxicity against human MOLT4 cells after 48 hrs by SRB assay; conditions: MOLT-4, 48 h; procedure, shortened: as §1
786-0 = assay: Cytotoxicity against human 786-0 cells after 48 hrs by SRB assay; conditions: 786-0, 48 h; procedure, shortened: as §1
NCI/ADR-RES = assay: Cytotoxicity against human NCI/ADR-RES cells after 48 hrs by SRB assay; procedure, shortened: as §1
[1] = read-out: LC50 (the source's name)

Q: Which GI50 (KM12) does the source give for `COc1ccc(C2CC(c3ccc(Nc4ccnc5cc(Cl)ccc45)cc3)=NN2C=O)cc1` (stereo unspecified) here?
A: 16.5 µM

Q: What about the LC50 (concentration killing 50% of cells) (KM12) of the same compound?
A: > 100 µM

Q: What about the GI50 (SF-295) of the same compound?
A: 24.8 µM

Q: What about the LC50 (SF-295) of the same compound?
A: > 100 µM

Q: What about the GI50 (MDA-MB-231) of the same compound?
A: 20.1 µM

Q: What about the LC50 (concentration killing 50% of cells present at time zero) (MDA-MB-231) of the same compound?
A: > 100 µM

Q: And the GI50 (HL-60(TB))?
A: 2.23 µM

Q: And the CC50 (HL-60(TB); [1])?
A: > 100 µM

Q: And the GI50 (U-251)?
A: 1.5 µM

Q: What about the CC50 (U-251; [1]) of the same compound?
A: > 100 µM

Q: And the GI50 (CAKI-1)?
A: > 100 µM

Q: What about the LC50 (CAKI-1) of the same compound?
A: > 100 µM

Q: And the GI50 (Hs-578T)?
A: > 100 µM

Q: What about the LC50 (50% net cell kill) (Hs-578T) of the same compound?
A: > 100 µM

Q: What about the GI50 (PC-3) of the same compound?
A: 9.43 µM

Q: What about the LC50 (PC-3) of the same compound?
A: > 100 µM

Q: And the GI50 (MDA-MB-468)?
A: 1 µM

Q: And the LC50 (MDA-MB-468)?
A: > 100 µM

Q: What about the GI50 (COLO 205) of the same compound?
A: 3.56 µM

Q: And the LC50 (COLO 205)?
A: > 100 µM

Q: And the GI50 (HCT-15)?
A: 2.97 µM

Q: And the LC50 (concentration killing 50% of cells relative to time zero) (HCT-15)?
A: > 100 µM

Q: What about the GI50 (A498) of the same compound?
A: > 100 µM

Q: And the CC50 (A498; [1])?
A: > 100 µM

Q: What about the GI50 (SF-539) of the same compound?
A: > 100 µM

Q: And the CC50 (SF-539; [1])?
A: > 100 µM

Q: What about the GI50 (RXF 393) of the same compound?
A: 11.6 µM

Q: And the LC50 (concentration killing 50% of cells) (RXF 393)?
A: > 100 µM

Q: What about the GI50 (SK-OV-3) of the same compound?
A: > 100 µM

Q: And the LC50 (concentration killing 50% of cells) (SK-OV-3)?
A: > 100 µM

Q: And the GI50 (DU-145)?
A: 38 µM

Q: And the LC50 (concentration killing 50% of cells) (DU-145)?
A: > 100 µM

Q: And the GI50 (TK-10)?
A: 20.9 µM

Q: What about the LC50 (concentration giving 50% cell loss vs time zero) (TK-10) of the same compound?
A: > 100 µM

Q: What about the LC50 (Malme-3M) of the same compound?
A: > 100 µM

Q: What about the GI50 (SNB-75) of the same compound?
A: > 100 µM

Q: What about the LC50 (50% net cell kill) (SNB-75) of the same compound?
A: > 100 µM

Q: And the GI50 (BT-549)?
A: 10.9 µM

Q: And the LC50 (50% net cell kill vs time zero) (BT-549)?
A: > 100 µM

Q: What about the GI50 (UACC-62) of the same compound?
A: 5.99 µM

Q: And the CC50 (UACC-62; [1])?
A: > 100 µM

Q: And the GI50 (CCRF-CEM)?
A: 2.71 µM

Q: What about the LC50 (concentration killing 50% of cells relative to time zero) (CCRF-CEM) of the same compound?
A: > 100 µM

Q: And the GI50 (OVCAR-4)?
A: 13.4 µM

Q: What about the LC50 (OVCAR-4) of the same compound?
A: > 100 µM

Q: And the GI50 (M14)?
A: 7.67 µM

Q: What about the CC50 (M14; [1]) of the same compound?
A: > 100 µM

Q: And the GI50 (SR)?
A: 2.83 µM

Q: What about the LC50 (SR) of the same compound?
A: > 100 µM

Q: What about the GI50 (LOX IMVI) of the same compound?
A: 2.32 µM

Q: And the LC50 (LOX IMVI)?
A: > 100 µM

Q: And the GI50 (SW-620)?
A: 35.8 µM

Q: What about the LC50 (SW-620) of the same compound?
A: > 100 µM

Q: And the GI50 (UACC-257)?
A: 4.39 µM

Q: And the LC50 (UACC-257)?
A: > 100 µM

Q: And the GI50 (IGROV-1)?
A: 43.1 µM

Q: And the LC50 (concentration killing 50% of cells relative to time zero) (IGROV-1)?
A: > 100 µM

Q: What about the GI50 (A549) of the same compound?
A: 50.3 µM

Q: What about the CC50 (A549; [1]) of the same compound?
A: > 100 µM

Q: And the GI50 (UO-31)?
A: 19.7 µM

Q: And the LC50 (UO-31)?
A: > 100 µM

Q: And the GI50 (NCI-H23)?
A: 5.06 µM

Q: What about the CC50 (NCI-H23; [1]) of the same compound?
A: > 100 µM

Q: What about the GI50 (HT-29) of the same compound?
A: 3.81 µM

Q: And the LC50 (HT-29)?
A: > 100 µM

Q: What about the GI50 (MOLT-4) of the same compound?
A: 2.54 µM

Q: What about the LC50 (MOLT-4) of the same compound?
A: > 100 µM

Q: And the GI50 (786-0)?
A: 32 µM

Q: What about the LC50 (786-0) of the same compound?
A: > 100 µM

Q: What about the GI50 (NCI/ADR-RES) of the same compound?
A: 7.04 µM

Q: And the CC50 (NCI/ADR-RES; [1])?
A: > 100 µM

From ChEMBL document CHEMBL2417469, “Synthesis of novel analogs of 2-pyrazoline obtained from [(7-chloroquinolin-4-yl)amino]chalcones and hydrazine as potential antitumor and antimalarial agents” (Eur J Med Chem, 2013)
